Data set [1] has as its system Homo sapiens. The data set can be described thus: Effect on renal function in human assessed as creatinine clearance in 24 hrs urine sample at 800 mg, iv after 4 days relative to baseline. In kind it is functional. A digest of the protocol:
(§1)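 Urine was collected over 24 h at baseline (−24 to 0 h), on day 4 (72–96 h) and on day 11 (240–264 h). CLCR = urinary creatinine amount / (SCr × 24 h) × (1.73/BSA), using SCr measured at the start of each collection.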

The subject of data set [2] is Homo sapiens. The data set can be described thus: Effect on renal function in human assessed as blood urea nitrogen concentration at 800 mg, iv after 4 days relative to baseline. In kind it is functional.
A short description of data set [3]: Clearance in human plasma after 4 days.
Data set [4] deals with Homo sapiens. Briefly: Effect on glomerular filtration rate in human assessed as creatinine clearance rate in plasma per 1.73 m2 at 800 mg, iv after 4 days relative to baseline. In kind it is functional.
For data set [5], the system named is Homo sapiens. Briefly: Effect on renal function in human assessed as serum creatinine concentration at 800 mg, iv after 4 days relative to baseline. In kind it is functional.
Data set [6] concerns Homo sapiens. The data set can be described thus: Effect on renal function in human assessed as creatinine clearance in 24 hrs urine sample at 800 mg, iv after 11 days relative to baseline. In kind it is functional. A digest of the protocol:
as §1

Data set [7] has as its system Homo sapiens. The data set can be described thus: Effect on glomerular filtration rate in human assessed as iohexol clearance rate in plasma per 1.73 m2 at 800 mg, iv after 4 days relative to baseline. In kind it is functional. A digest of the protocol:
(§2)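 GFR was measured as plasma clearance of iohexol. A single 20 ml bolus (300 mg/ml) was given on days 1, 4 and 11, timed to match 1 h after the end of the day-4 infusion. Blood was drawn at 120, 150, 180, 210, 240, 270 and 300 min and assayed by HPLC-UV. CL0 = dose × b/c1, with b and c1 from linear regression. Change from baseline used a noninferiority mixed-effects comparison with 95% CI.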

Data set [8] relates to Homo sapiens. The data set can be described thus: Effect on renal function in human assessed as blood urea nitrogen concentration at 800 mg, iv after 11 days relative to baseline. In kind it is functional.
The subject of data set [9] is Homo sapiens. Briefly: Effect on renal function in human assessed as serum creatinine concentration at 800 mg, iv after 11 days relative to baseline. In kind it is functional.
Data set [10] is described as follows: Tmax in human plasma. The data set is classed as ADME, organism-based. Put shortly: (§3)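 Plasma was sampled predose, at end of infusion, and 1, 3 and 9 h post-infusion on days 1 and 4, plus 24 h post-infusion on day 5. Drug was assayed by validated LC-MS/MS (0.02–10 µg/ml). Noncompartmental analysis; Cmax taken by observation without interpolation, with Tmax; day-4 values treated as steady state.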

Data set [11] has as its system Homo sapiens. Briefly: Effect on glomerular filtration rate in human assessed as creatinine clearance rate in plasma per 1.73 m2 at 800 mg, iv after 11 days relative to baseline. In kind it is functional.
Data set [12] in a line: Cmax at steady state in human after 4 days. The data set is classed as ADME, organism-based. Conditions: in vivo. A digest of the protocol: as §3
Data set [13] in a line: Renal clearance in human urine after 4 days. Conditions: read-out: CL_renal (converted). In kind it is ADME, organism-based. A digest of the protocol: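 Steady-state AUC (AUCss,24) covered 25 h from the start of the day-4 infusion to 24 h after it (linear up/log down rule). CL = dose/AUCss,24. Urine from 0–24 h on day 4 was assayed by LC-MS/MS, and renal clearance = Xu(0–24)/AUCss,24.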

For data set [14], the system named is Homo sapiens. The data set can be described thus: Effect on glomerular filtration rate in human assessed as iohexol clearance rate in plasma per 1.73 m2 at 800 mg, iv after 11 days relative to baseline. The data set is classed as functional. A digest of the protocol: as §2
A short description of data set [15]: Protein binding in human plasma. In kind it is ADME, organism-based. The following applies: read-out: PPB (converted). Put shortly: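 Plasma ultrafiltrate and matching plasma were sampled on days 1 and 4, predose and 1 and 4 h after infusion start, and assayed by LC-MS/MS (ultrafiltrate range 0.01–5.0 µg/ml). Binding at each time point was calculated from free ultrafiltrate versus total plasma concentration.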

A short description of data set [16]: Cmax […] in human after 1 day. Conditions: in vivo. In kind it is ADME, organism-based. Put shortly: as §3

Usually clearance stands for a measure of how efficiently the substance is removed, as volume per time. A word on the Tmax: it is the time from dosing to the highest level. Broadly, the Cmax is the maximum level reached in the sampled fluid or tissue.

With `COc1c(N2CC[C@@H](C3(N)CC3)C2)ccc2c(=O)c(C(=O)O)cn([C@@H]3C[C@@H]3F)c12`, the Activity with Homo sapiens [1] was -32.8; in the data set on Homo sapiens [2], 0.69; in the data set with Homo sapiens [4], 95.52 mL/min; with Homo sapiens [5], 0.3; in the data set with Homo sapiens [6], -3.4; in the data set on Homo sapiens [7], 1.12 mL/min. In addition, the Activity is -2.06 in the data set on Homo sapiens [8], 0.09 in the data set on Homo sapiens [9], 94.3 mL/min with Homo sapiens [11] and -2.44 mL/min in the data set with Homo sapiens [14]. In addition, in [3], the clearance amounted to 166 mL/min. Also, the Tmax in data set [10] came out at 1.25 h. The peak concentration (Cmax) in data set [12] was found to be 8850 ng/mL; in [16] it was 8210 ng/mL. In data set [13], the CL renal at 96 h is 43.3 mL/min. Further, the fraction unbound in [15] is 0.35.

The record behind these values is ChEMBL document CHEMBL1143829, “Lack of effect of DX-619, a novel des-fluoro(6)-quinolone, on glomerular filtration rate measured by serum clearance of cold iohexol” (Antimicrob Agents Chemother, 2007).
